Laboratory results from ChEMBL document CHEMBL2040821, “Design, synthesis, and biological evaluation of 1-[(2-benzyloxyl/alkoxyl)methyl]-5-halo-6-aryluracils as potent HIV-1 non-nucleoside reverse transcriptase inhibitors with an improved drug resistance profile” (J Med Chem, 2012).
pEC50, pIC50: −log10 of the molar value.

How the values were obtained:
[1] = target: Human immunodeficiency virus type 1 reverse transcriptase (Human immunodeficiency virus 1, UniProt Q72547); test: Inhibition of HIV1 reverse transcriptase using poly(ra)/oligo(dT)15 homopolymer template as substrate after 1 hr
[2] = test system: Human immunodeficiency virus 1; test: Antiviral activity against NNRTI-resistant HIV1 A17 expressing reverse transcriptase K103N and Y181C mutant infected in human MT4 cells assessed as inhibition of viral p24 antigen production after 7 days by ELISA; format: functional, organism-based; details: Human immunodeficiency virus 1, A17, MT4, 168 h
In short: (§1)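 MT4 cells (4 × 10⁴/well) were infected with 200 TCID₅₀ of HIV-1 and incubated 2 h at 37 °C. Compounds were then added at serial dilutions. Each compound was run in triplicate, reported as mean SD.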

[3] = test system: MT4; test: Cytotoxicity against human MT4 cells after 3 days by XTT assay; format: cell-based; details: mt4, 72 h
In short: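 MT4 cells (5 × 10⁴/well) exposed to graded compound concentrations at 37 °C for 3 days. CCK-8 reagent then added, with a further 4 h at 37 °C for XTT formazan colour development. Absorbance read at 450 nm to give CC₅₀. Each compound run in triplicate.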

[4] = Selectivity index, ratio of CC50 for human MT4 cells to EC50 for NNRTI-resistant HIV1 A17 expressing reverse transcriptase K103N and Y181C mutant; format: toxicity, cell-based; details: read-out: Ratio CC50/EC50
In short: (§2)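 SI is CC₅₀ in MT4 cells over EC₅₀ for each strain. For CC₅₀, MT4 cells (5 × 10⁴/well) were exposed to graded compound concentrations for 3 days at 37 °C, then given CCK-8/XTT for 4 h at 37 °C and read at 450 nm absorbance. Assays were run in triplicate.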

[5] = Selectivity index, ratio of CC50 for human MT4 cells to EC50 for HIV1 SF33; format: toxicity, cell-based; details: read-out: Ratio CC50/EC50; in short: as §2
[6] = test system: Human immunodeficiency virus 1; test: Antiviral activity against HIV1 SF33 infected in human MT4 cells assessed as inhibition of viral p24 antigen production after 7 days by ELISA; format: functional, organism-based; details: Human immunodeficiency virus 1, SF33, MT4, 168 h; in short: as §1
[7] = test system: Human immunodeficiency virus 1; test: Ratio of nevirapine EC50 to compound EC50 for HIV1 SF33; format: functional

| SMILES | pIC50 [1] | pEC50 [2] | CC50 [3] [µM] | selectivity ratio [4] | selectivity ratio [5] | pEC50 [6] | Ratio EC50 [7] |
| --- | --- | --- | --- | --- | --- | --- | --- |
| Cc1cc(C)cc(Cc2c(Br)c(N)nc(=O)n2COCc2ccccc2)c1 | 4.79 | – | – | – | – | – | – |
| Cc1cc(C)cc(Cc2c(I)c(=O)[nH]c(=O)n2COCc2ccccc2)c1 | 8.52 | 7.04 | 98.3 | 1080 | 38200 | 8.70 | 325 |
| O=c1[nH]c(=O)n(COCc2ccccc2)c(Cc2ccccc2)c1Br | 5.82 | < 5.00 | 67.4 | < 6.7 | 39 | 5.76 | – |
| Cc1cc(C)cc(Cc2c(I)c(N)nc(=O)n2COCc2ccccc2)c1 | 5.14 | – | – | – | – | – | – |
| Cc1ccnc2c1NC(=O)c1cccnc1N2C1CC1 [NEVIRAPINE] | – | < 5.00 | 325 | – | – | 7.17 | – |
| CCOCn1c(Cc2ccccc2)c(Br)c(=O)[nH]c1=O | 5.74 | < 5.00 | 155 | < 15.5 | 75 | 5.68 | – |
| CCOCn1c(Cc2cc(C)cc(C)c2)c(Br)c(=O)[nH]c1=O | 6.68 | – | – | – | – | – | – |
| CC(C)c1c(Cc2ccccc2)n(COCc2ccccc2)c(=O)[nH]c1=O | 7.70 | < 5.00 | 84.6 | < 6.6 | 3840 | 7.66 | – |
| CCOCn1c(Cc2cc(C)cc(C)c2)c(I)c(=O)[nH]c1=O | 6.96 | 6.20 | 142 | 222 | 23700 | 8.22 | – |
| O=c1[nH]c(=O)n(COCc2ccccc2)c(Cc2ccccc2)c1I | 8.00 | < 5.00 | 74.8 | < 7 | 1660 | 7.35 | – |
| CN(C)c1c(Cc2ccccc2)n(COCc2ccccc2)c(=O)[nH]c1=O | 7.92 | < 5.00 | 91.8 | < 9 | 264 | 6.46 | – |
| CCOCn1c(Cc2ccccc2)c(N(C)C)c(=O)[nH]c1=O | 6.79 | < 5.00 | 166 | < 16.6 | 270 | 6.21 | – |
| Cc1cc(C)cc(Cc2c(N(C)C)c(=O)[nH]c(=O)n2COCc2ccccc2)c1 | 7.68 | 5.66 | 55.8 | 25 | 5200 | 7.85 | 46 |
| CCOCn1c(Cc2cc(F)cc(F)c2)c(I)c(=O)[nH]c1=O | 4.93 | < 5.00 | 300 | < 30 | 559 | 6.27 | – |
| CCOCn1c(Cc2ccccc2)c(I)c(=O)[nH]c1=O | 6.94 | – | – | – | – | – | – |
| O=c1[nH]c(=O)n(COCc2ccccc2)c(Cc2cc(F)cc(F)c2)c1I | 7.82 | 5.59 | 121 | 48 | 20200 | 8.22 | 46 |
| Cc1cc(C)cc(Cc2c(Br)c(=O)[nH]c(=O)n2COCc2ccccc2)c1 | 7.37 | 6.22 | 152 | 253 | 16900 | 8.05 | – |
| CCOCn1c(Cc2cc(C)cc(C)c2)c(N(C)C)c(=O)[nH]c1=O | 7.41 | – | – | – | – | – | – |
